Source: ChEMBL document CHEMBL4699636, “Novel 2,7-Diazaspiro[4,4]nonane Derivatives to Inhibit Mouse and Human Osteoclast Activities and Prevent Bone Loss in Ovariectomized Mice without Affecting Bone Formation” (J Med Chem, 2020)
Active and inactive are the calls of the source. No cut-off for these calls is given here.

Experiments:
Osteoclast [1] = assay: Inhibition of resorption activity of mouse peripheral blood cell-derived osteoclasts at 5-10 uM incubated for 48 hrs by Kossa-staining based assay; type: functional, tissue-based; conditions: dose microM 5-10, time 48.0 hrs, in the assay text read “bone marrow-derived” for “peripheral blood cell-derived”
Outline: (§1)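 Osteoclasts from C57BL/6J mouse bone marrow, M-CSF then M-CSF 30 ng/mL plus RANKL 100 ng/mL. Day-3 cells reseeded on calcium phosphate-coated wells, compound added next day in 0.5% DMSO for 48 h, 8 wells per condition. 4 wells TRAP-stained for osteoclast counts, 4 von Kossa-stained for resorbed area. Activity expressed as resorption normalized to osteoclast number.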

[2] = Toxicity in mouse peripheral blood cell-derived osteoclasts assessed as reduction in osteoclasts number at 5-10 uM incubated for 48 hrs by TRAP-staining based assay; type: tissue-based; conditions: osteoclast, in the assay text read “bone marrow-derived” for “peripheral blood cell-derived”
Outline: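 Osteoclasts were derived from bone marrow of 4–8-week-old C57BL/6J mice, first with M-CSF 100 ng/mL for 48 h, then with M-CSF 30 ng/mL plus RANKL 100 ng/mL. At day 3 of differentiation they were detached with Accutase and seeded on calcium phosphate-coated wells. Next day, compound was added in 0.5% DMSO (8 wells/condition) for 48 h. Four wells were TRAP-stained (pH 5, tartrate, 1.5 h, 37 °C) and osteoclasts counted from images.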

[3] = target: T1, Dedicator of cytokinesis protein 5 (Homo sapiens, UniProt Q9H7D0); assay: Inhibition of C-terminal 6-histidine tagged human DOCK5 (1212 to 1642 residues) expressed in Escherichia coli assessed as reduction in nucleotide exchange efficiency at 20 to 60 uM by N-methylanthraniloyl-GDP fluorescence based nucleotide exchange assay; conditions: dose microM 20-60
Outline: (§2)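 Mant-GDP-loaded His-tagged human RAC1 at 2.0 µM with 100 nM DOCK5 (residues 1212-1642) or TRIOGEF1 (R1232-T1550), both E. coli-expressed. Buffer: 50 mM Tris pH 8, 300 mM NaCl, 2 mM MgCl2, 1 mM DTT, 1% DMSO, 25 °C. Reaction started with 100 µM GTP. Fluorescence decay read at ex 360/em 440 nm, kobs by single-exponential fit, compound at 0, 20 or 60 µM, duplicates, as % of activity.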

[4] = tested on: Osteoclast (Homo sapiens); assay: Inhibition of resorption activity of human peripheral blood cell-derived osteoclasts at 1-20 uM incubated for 48 hrs by Kossa-staining based assay; conditions: dose microM 1-20, time 48.0 hrs
[5] = target: Triple functional domain protein (Homo sapiens) (UniProt O75962); assay: Inhibition of C-terminal 6-histidine tagged human TRIOGEF1 (R1232 to T1550 residues) expressed in Escherichia coli assessed as reduction in nucleotide exchange efficiency at 20 to 60 uM by N-methylanthraniloyl-GDP fluorescence based nucleotide exchange assay; conditions: dose microM 20-60; outline: as §2
[6] = tested on: Osteoclast (Homo sapiens); assay: Toxicity in human peripheral blood cell-derived osteoclasts assessed as reduction in osteoclasts number at 20 uM incubated for 48 hrs by TRAP-staining based assay
[7] = target: Dedicator of cytokinesis protein 5 (Mus musculus) (UniProt B2RY04); assay: Inhibition of N-terminal GFP tagged mouse DOCK5 expressed in HEK293T cells assessed as reduction in exchange activity at 100 uM incubated for 1 hr by Western blot analysis based Rac-GTP pull-down assay; type: cell-based
Outline: (§3)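 HEK293T cells transiently expressing GFP-tagged DOCK5 DHR2 exchange domain (mouse, or human residues 1212-1642). Treated 1 h with compound in 1% DMSO, then lysed. Rac-GTP pulled down with GST-PakCRIB beads, 45 min at 4 °C, and detected by western blot. Band intensity normalized to lysate protein. Single dose 100 µM; dose-response in 1.5x steps for IC50.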

[8] = target: Dedicator of cytokinesis protein 5 (Mus musculus) (UniProt B2RY04); assay: Inhibition of DOCK5 in mouse osteoclasts assessed as induction of podosome belt organization defects at 100 uM incubated for 4 hrs by immunofluorescence based assay; conditions: Osteoclast
Outline: (§4)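 Mouse bone-marrow osteoclasts, differentiated with M-CSF and RANKL on coverslips. Compound added to 100 µM final, 0.5% DMSO, for 4 h. Cells fixed directly, or after medium change and overnight recovery, then stained for vinculin and actin (phalloidin) and viewed by widefield microscopy for podosome belt organization.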

[9] = target: Dedicator of cytokinesis protein 5 (Mus musculus) (UniProt B2RY04); assay: Inhibition of DOCK5 in mouse osteoclasts assessed as induction of podosome belt organization defects at 100 uM incubated for 4 hrs followed by compound wash out by overnight recovery by immunofluorescence based assay; type: tissue-based; conditions: Osteoclast; outline: as §4
Osteoclast [10] = assay: Inhibition of resorption activity of mouse peripheral blood cell-derived osteoclasts at 8 uM incubated for 48 hrs by Kossa-staining based assay; type: functional, tissue-based; conditions: in the assay text read “bone marrow-derived” for “peripheral blood cell-derived”; outline: as §1
[11] = target: T1, Dedicator of cytokinesis protein 5; assay: Inhibition of N-terminal GFP tagged human DOCK5 (1212-1642 residues) expressed in HEK293T cells assessed as reduction in exchange activity incubated for 1 hr by Western blot analysis based Rac-GTP pull-down assay; type: cell-based; outline: as §3
Mus musculus [12] = assay: Antiosteoporotic activity in C57BL6/J mouse model of OVX-induced bone loss assessed as trabecular bone volume per tissue volume level in femoral metaphysis at 100 ug/kg, sc QD for 4 weeks by histomorphometry (11.67 +/- 2.37%); type: functional; conditions: dose 100 µg/kg
[13] = Toxicity in C57BL6/J mouse model of OVX-induced bone loss assessed as effect on body weight at 100 ug/kg, sc QD for 4 weeks; type: organism-based; conditions: in vivo, 0.1 mg/kg, 672 h, dose 100 µg/kg
Mus musculus [14] = assay: Antiosteoporotic activity in C57BL6/J mouse model of OVX-induced bone loss assessed as trabecular thickness level in femoral metaphysis at 100 ug/kg, sc QD for 4 weeks by histomorphometry (39.96 +/- 5.42 um); type: functional; conditions: dose 100 µg/kg
Mus musculus [15] = assay: Antiosteoporotic activity in C57BL6/J mouse model of OVX-induced bone loss assessed as trabecular number level in femoral metaphysis at 100 ug/kg, sc QD for 4 weeks by histomorphometry (2.99 +/- 0.80 /mm); type: functional; conditions: dose 100 µg/kg
Mus musculus [16] = assay: Antiosteoporotic activity in C57BL6/J mouse model of OVX-induced bone loss assessed as trabecular separation level in femoral metaphysis at 100 ug/kg, sc QD for 4 weeks by histomorphometry (319.80 +/- 106.52 um); type: functional; conditions: dose 100 µg/kg
Mus musculus [17] = assay: Antiosteoporotic activity in C57BL6/J mouse model of OVX-induced bone loss assessed as trabecular bone volume per tissue volume level in tibial metaphysis at 100 ug/kg, sc QD for 4 weeks by microCT analysis (17.49 +/- 2.91 %); type: functional; conditions: dose 100 µg/kg
Mus musculus [18] = assay: Antiosteoporotic activity in C57BL6/J mouse model of OVX-induced bone loss assessed as trabecular pattern factor level in tibial metaphysis at 100 ug/kg, sc QD for 4 weeks by microCT analysis (17.17 +/- 3.41 […]); type: functional; conditions: dose 100 µg/kg
Mus musculus [19] = assay: Antiosteoporotic activity in C57BL6/J mouse model of OVX-induced bone loss assessed as degree of anisotropy (range 0-1) level in tibial metaphysis at 100 ug/kg, sc QD for 4 weeks by microCT analysis (0.53 +/- 0.07); type: functional; conditions: dose 100 µg/kg
Mus musculus [20] = assay: Antiosteoporotic activity in C57BL6/J mouse model of OVX-induced bone loss assessed as structure model index level in tibial metaphysis at 100 ug/kg, sc QD for 4 weeks by microCT analysis (1.92 +/- 0.19); type: functional; conditions: dose 100 µg/kg
Mus musculus [21] = assay: Antiosteoporotic activity in C57BL6/J mouse model of OVX-induced bone loss assessed as cortical thickness level in tibial diaphysis at 100 ug/kg, sc QD for 4 weeks by microCT analysis (179.27 +/- 7.57 um); type: functional; conditions: dose 100 µg/kg
Mus musculus [22] = assay: Antiosteoporotic activity in C57BL6/J mouse model of OVX-induced bone loss assessed as serum CTX-1 level […] at 100 ug/kg, sc QD for 4 weeks (165.38 +/- 54.93 %); type: functional; conditions: dose 100 µg/kg
[23] = Toxicity in C57BL6/J mouse model of OVX-induced bone loss assessed as effect on bone formation by measuring number of osteoblasts per bone surface level in femoral metaphysis at 100 ug/kg, sc QD for 4 weeks by histomorphometry (4.55 +/ 2.53 /mm); type: organism-based; conditions: in vivo, 0.1 mg/kg, 672 h, dose 100 µg/kg
[24] = Toxicity in C57BL6/J mouse model of OVX-induced bone loss assessed as effect on bone formation by measuring osteoblast surface per trabecular bone surface level in femoral metaphysis at 100 ug/kg, sc QD for 4 weeks by histomorphometry (5.03 +/ 2.92 %); type: organism-based; conditions: in vivo, 0.1 mg/kg, 672 h, dose 100 µg/kg
[25] = Toxicity in C57BL6/J mouse model of OVX-induced bone loss assessed as effect on bone formation by measuring mineralizing surface per trabecular bone surface level in femoral metaphysis at 100 ug/kg, sc QD for 4 weeks by histomorphometry (27.90 +/ 8.22 %); type: organism-based; conditions: in vivo, 0.1 mg/kg, 672 h, dose 100 µg/kg
[26] = Toxicity in C57BL6/J mouse model of OVX-induced bone loss assessed as effect on bone formation by measuring mineralizing mineral apposition rate level in femoral metaphysis at 100 ug/kg, sc QD for 4 weeks by histomorphometry (1.62 +/ 0.21 um/d (lcm)); type: organism-based; conditions: in vivo, 0.1 mg/kg, 672 h, dose 100 µg/kg
[27] = Toxicity in C57BL6/J mouse model of OVX-induced bone loss assessed as effect on bone formation by measuring bone formation rate per trabecular bone surface level in femoral metaphysis at 100 ug/kg, sc QD for 4 weeks by histomorphometry ([…]); type: organism-based; conditions: in vivo, 0.1 mg/kg, 672 h, dose 100 µg/kg
[28] = Toxicity in C57BL6/J mouse model of OVX-induced bone loss assessed as effect on bone formation by measuring osteocalcin level at 100 ug/kg, sc QD for 4 weeks […]; type: organism-based; conditions: in vivo, 0.1 mg/kg, 672 h, dose 100 µg/kg

Chain of Dedicator of cytokinesis protein 5 (Mus musculus) (B2RY04 whole entry, the tested form may be a part): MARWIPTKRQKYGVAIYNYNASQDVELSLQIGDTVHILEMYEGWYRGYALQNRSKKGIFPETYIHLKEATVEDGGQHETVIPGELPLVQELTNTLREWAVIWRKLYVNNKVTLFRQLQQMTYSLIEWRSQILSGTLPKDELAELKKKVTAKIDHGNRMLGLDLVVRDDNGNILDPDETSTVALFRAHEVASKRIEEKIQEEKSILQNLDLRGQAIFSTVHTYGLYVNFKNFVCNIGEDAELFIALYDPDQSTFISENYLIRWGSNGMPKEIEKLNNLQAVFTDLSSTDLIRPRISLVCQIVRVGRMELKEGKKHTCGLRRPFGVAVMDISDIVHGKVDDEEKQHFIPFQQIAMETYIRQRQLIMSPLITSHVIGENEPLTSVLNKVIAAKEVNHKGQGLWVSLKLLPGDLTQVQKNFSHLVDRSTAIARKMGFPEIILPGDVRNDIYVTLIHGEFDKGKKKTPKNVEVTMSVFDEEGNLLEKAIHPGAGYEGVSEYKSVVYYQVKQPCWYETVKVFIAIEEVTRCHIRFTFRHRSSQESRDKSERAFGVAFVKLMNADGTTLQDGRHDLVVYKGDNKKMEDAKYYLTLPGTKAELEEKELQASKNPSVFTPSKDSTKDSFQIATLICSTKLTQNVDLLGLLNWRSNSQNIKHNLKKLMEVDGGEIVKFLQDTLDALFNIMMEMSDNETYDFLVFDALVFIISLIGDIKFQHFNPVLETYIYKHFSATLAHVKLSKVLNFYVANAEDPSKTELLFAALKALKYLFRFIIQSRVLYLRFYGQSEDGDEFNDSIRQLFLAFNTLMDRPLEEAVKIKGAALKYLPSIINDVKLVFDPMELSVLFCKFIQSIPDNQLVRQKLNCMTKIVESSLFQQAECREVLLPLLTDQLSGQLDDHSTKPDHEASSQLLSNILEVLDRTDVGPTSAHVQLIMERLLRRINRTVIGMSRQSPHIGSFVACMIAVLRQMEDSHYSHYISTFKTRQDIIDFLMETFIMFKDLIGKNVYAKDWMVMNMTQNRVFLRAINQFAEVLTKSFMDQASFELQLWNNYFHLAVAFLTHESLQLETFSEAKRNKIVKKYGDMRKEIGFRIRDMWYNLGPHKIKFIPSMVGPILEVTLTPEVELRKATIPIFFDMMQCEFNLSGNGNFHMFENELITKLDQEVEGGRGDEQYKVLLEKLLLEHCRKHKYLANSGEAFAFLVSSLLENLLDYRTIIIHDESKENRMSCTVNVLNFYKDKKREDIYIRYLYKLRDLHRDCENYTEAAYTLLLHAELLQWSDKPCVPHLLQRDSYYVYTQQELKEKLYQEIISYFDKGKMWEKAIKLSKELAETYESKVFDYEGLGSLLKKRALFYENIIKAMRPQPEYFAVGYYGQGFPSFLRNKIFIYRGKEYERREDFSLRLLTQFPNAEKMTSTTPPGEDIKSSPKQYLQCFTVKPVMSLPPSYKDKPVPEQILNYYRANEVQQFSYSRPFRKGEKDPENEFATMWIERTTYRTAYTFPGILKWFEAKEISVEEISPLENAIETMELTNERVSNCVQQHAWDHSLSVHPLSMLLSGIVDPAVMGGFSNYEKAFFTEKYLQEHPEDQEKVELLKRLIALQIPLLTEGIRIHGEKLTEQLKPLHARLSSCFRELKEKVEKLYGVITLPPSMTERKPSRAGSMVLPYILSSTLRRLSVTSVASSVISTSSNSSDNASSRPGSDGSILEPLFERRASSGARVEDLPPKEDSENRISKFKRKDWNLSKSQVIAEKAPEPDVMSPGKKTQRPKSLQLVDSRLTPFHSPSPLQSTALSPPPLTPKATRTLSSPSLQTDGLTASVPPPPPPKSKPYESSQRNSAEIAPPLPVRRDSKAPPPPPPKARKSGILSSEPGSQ
T1 sequence (Q9H7D0 whole entry, the tested form may be a part): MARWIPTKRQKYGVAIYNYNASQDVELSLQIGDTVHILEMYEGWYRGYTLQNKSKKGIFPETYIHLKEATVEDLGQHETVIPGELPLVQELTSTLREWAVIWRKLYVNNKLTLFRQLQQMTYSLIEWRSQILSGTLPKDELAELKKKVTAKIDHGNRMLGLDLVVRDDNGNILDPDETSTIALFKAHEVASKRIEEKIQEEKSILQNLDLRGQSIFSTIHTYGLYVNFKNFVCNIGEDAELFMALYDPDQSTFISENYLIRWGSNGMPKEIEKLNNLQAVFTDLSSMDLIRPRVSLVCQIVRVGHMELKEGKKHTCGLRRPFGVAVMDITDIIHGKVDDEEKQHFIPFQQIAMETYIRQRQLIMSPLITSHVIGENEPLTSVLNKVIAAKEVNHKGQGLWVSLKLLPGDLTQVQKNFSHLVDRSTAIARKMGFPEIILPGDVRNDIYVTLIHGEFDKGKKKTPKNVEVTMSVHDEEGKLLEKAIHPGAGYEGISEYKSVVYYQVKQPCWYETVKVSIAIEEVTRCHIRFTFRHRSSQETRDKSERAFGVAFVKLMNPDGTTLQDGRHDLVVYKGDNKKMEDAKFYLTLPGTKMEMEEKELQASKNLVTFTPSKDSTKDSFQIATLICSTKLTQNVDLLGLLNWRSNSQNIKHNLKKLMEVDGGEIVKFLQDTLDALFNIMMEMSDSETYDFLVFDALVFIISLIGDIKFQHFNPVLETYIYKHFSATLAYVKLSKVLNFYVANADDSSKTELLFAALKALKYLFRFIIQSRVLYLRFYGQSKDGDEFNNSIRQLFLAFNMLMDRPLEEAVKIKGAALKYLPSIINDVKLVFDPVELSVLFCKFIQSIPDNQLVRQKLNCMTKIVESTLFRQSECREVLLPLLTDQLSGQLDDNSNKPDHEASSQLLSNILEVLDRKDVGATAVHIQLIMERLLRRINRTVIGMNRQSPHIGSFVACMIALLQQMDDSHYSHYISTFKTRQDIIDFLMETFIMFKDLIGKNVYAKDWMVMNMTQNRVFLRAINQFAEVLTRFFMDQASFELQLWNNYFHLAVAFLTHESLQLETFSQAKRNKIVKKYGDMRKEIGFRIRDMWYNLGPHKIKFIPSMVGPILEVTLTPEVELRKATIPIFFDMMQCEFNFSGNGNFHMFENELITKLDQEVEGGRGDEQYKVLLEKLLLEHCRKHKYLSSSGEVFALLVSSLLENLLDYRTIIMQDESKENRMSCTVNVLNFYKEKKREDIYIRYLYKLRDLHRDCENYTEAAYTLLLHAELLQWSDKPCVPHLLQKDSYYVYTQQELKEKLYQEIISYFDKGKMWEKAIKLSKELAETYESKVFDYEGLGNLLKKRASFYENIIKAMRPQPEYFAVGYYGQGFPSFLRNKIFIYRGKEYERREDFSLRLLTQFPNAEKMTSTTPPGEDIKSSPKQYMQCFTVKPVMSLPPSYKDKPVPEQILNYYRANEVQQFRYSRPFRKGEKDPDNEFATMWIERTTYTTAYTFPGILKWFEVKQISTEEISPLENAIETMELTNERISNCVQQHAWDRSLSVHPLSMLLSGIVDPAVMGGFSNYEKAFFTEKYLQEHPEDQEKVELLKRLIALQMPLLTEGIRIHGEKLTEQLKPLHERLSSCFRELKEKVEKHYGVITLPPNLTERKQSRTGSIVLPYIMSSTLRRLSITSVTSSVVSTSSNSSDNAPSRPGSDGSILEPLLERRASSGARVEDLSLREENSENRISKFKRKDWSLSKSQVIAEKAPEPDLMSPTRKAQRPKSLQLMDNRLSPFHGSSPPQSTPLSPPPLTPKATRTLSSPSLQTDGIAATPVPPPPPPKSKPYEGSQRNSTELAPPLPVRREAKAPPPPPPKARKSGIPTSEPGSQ

## COc1ccc(N2CCC3(CCN(Cc4cccc(Cl)c4)C3)C2=O)cc1C (stereo unspecified)
Osteoclast [1]
  inhibition: Active
[2]
  Activity: Toxic
[3]
  inhibition: inactive

## O=C1N(c2cccc(F)c2)CCC12CCN(Cc1cccc(Cl)c1)C2 (stereo unspecified)
Osteoclast [1]
  inhibition: Active
[2]
  Activity: Toxic
[3]
  inhibition: inactive

## NCCCC(O)(P(=O)(O)O)P(=O)(O)O
[4]
  inhibition: Active

## O=S1(=O)N(c2ccccc2)C[C@H](O)[C@]12CCN(Cc1ccc(Cl)c(Cl)c1)C2 (racemic)
Osteoclast [1]
  inhibition: Active
[3]
  inhibition: 67%
[5]
  inhibition: inactive
[4]
  inhibition: Active
[6]
  Activity: Toxic

## O=S1(=O)N(c2ccccc2)C[C@H](O)[C@]12CCN(Cc1cccc(Cl)c1)C2 (racemic)
[7]
  inhibition: Active
[8]
  inhibition: Active
[9]
  inhibition: inactive
Osteoclast [10]
  inhibition: Active
[11]
  IC50: 24 µM
Osteoclast [1]
  inhibition: Active
[3]
  inhibition: inactive

## COc1ccc(CN2CC[C@@]3(C2)[C@@H](O)CN(c2ccccc2)S3(=O)=O)cc1F (racemic)
Osteoclast [1]
  inhibition: Active
[3]
  inhibition: inactive

## Cn1cc(CN2CC[C@@]3(C2)[C@@H](O)CN(c2ccccc2)S3(=O)=O)c2ccccc21 (racemic)
Osteoclast [1]
  inhibition: Active
[3]
  inhibition: inactive

## O=S1(=O)N(c2ccccc2)C[C@H](O)[C@]12CCN(Cc1ccc3c(c1)CCC3)C2 (racemic)
Osteoclast [1]
  inhibition: Active
[3]
  inhibition: inactive

## O=S1(=O)N(c2ccccc2)C[C@H](O)[C@]12CCN(Cc1ccccc1Cl)C2 (racemic)
Osteoclast [1]
  inhibition: Active
[3]
  inhibition: inactive

## O=S1(=O)N(c2ccccc2)C[C@H](O)[C@]12CCN(Cc1cnc3ccccc3c1)C2 (racemic)
Osteoclast [1]
  inhibition: Active
[3]
  inhibition: inactive

## O.O=P(O)(O)C(O)(Cn1ccnc1)P(=O)(O)O [ZOLEDRONIC ACID]
Mus musculus [12]
  Activity: 26.19%
[13]
  Activity: Non-Toxic
Mus musculus [14]
  Activity: 44.8 µm
Mus musculus [15]
  Activity: 5.92 /millimeter
Mus musculus [16]
  Activity: 132.16 um
Mus musculus [17]
  Activity: 43.96%
Mus musculus [18]
  Activity: -35.6 1/mm
Mus musculus [19]
  Activity_index: 0.25
Mus musculus [20]
  Activity_index: -1.36
Mus musculus [21]
  Activity: 189.5 um
Mus musculus [22]
  Activity: 73.18%
[23]
  Activity: 0.54 /millimeter
[24]
  Activity: 0.52%
[25]
  Activity: 8.51%
[26]
  Activity: 1.11 micrometer/day
[27]
  Activity: 34.28 um3/um2/yr
[28]
  Activity: 42.55%
